Source: PubChem BioAssay (Sanford-Burnham Center for Chemical Genomics)
DNMT1 inh: inhibitors of human DNMT1 | P26358 | DNMT1 molecular beacon, Hinp1I cleavage, fluorescence | inhibition (reported as % activation of signal), % at 10 µM | 360,000 tested, 0.83% active; in the data active means inhibition above about 50%
Scp-1 inhibitor: Scp-1 (human) phosphatase inhibition. AID 493091. inhibition, % at 20 µM. 340,000 tested, 0.88% active. Q9GZU7. Recombinant Scp1, phosphopeptide, malachite green phosphate absorbance;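 active means inhibition above about 50% at 20 µM, limit read from the data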
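System: truncated SCP-1 phosphatase (76-261aa); medium: Tris acetate buffer pH 5.5 with MgCl2 and Tween-20; incubation: 45 min room-temperature reaction, 5 min colour, 30 min stabiliser; compound: single 20 µM dose, 1% DMSO; reagent: Phosphorylated 17-residue peptide substrate; read-out: % inhibition at 20 µM; technique: colorimetric free-phosphate detection, absorbance 630 nm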
NadD inh: NadD (S. aureus) enzyme inhibition; purified NadD enzyme, colorimetric absorbance read-out; inhibition, % at 20 µM; 360,000 tested, 0.78% active; in the data active means inhibition above about 26%
LMPTP inh: blocks human LMPTP phosphatase; 360,000 tested, 0.22% active; recombinant LMPTP-A, OMFP fluorogenic substrate, fluorescence intensity; inhibition, % at 20 µM; P24666;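 active means compounds that cut the enzyme signal by at least half of the control window in the single-dose screen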
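Assay system: LMPTP-A phosphatase enzyme | Input: 0.625 nM enzyme | Also added: Fluorogenic phosphatase substrate OMFP at 400 µM final | Compound dosing: One test concentration per compound, 20 µM, with 3% DMSO overall | Schedule: 50 min enzyme reaction at room temperature, protected from light | Signal: Fluorescence intensity | Benchmarks: no-enzyme and uninhibited controls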
STEP inh: blocks human striatal-enriched tyrosine phosphatase | P54829 | recombinant STEP, OMFP fluorogenic substrate, fluorescence | inhibition, % at 20 µM | 360,000 tested, 0.25% active;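 active means inhibition at 20 µM, scaled per plate between control wells, above about 37%, limit read from the data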
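Measure: Control-normalized % inhibition with plate pattern correction | Test system: STEP phosphatase, cell-free reaction | Medium: pH 6.0 Bis-Tris with DTT and Tween 20 | Technique: Fluorescence, 480/540 nm | Times: Reaction 20 min, ambient temperature | Doses: Single compound dose of 20 µM, 1% DMSO final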
SUMO1-SIM PPI: SUMO1-SIM interaction modulation; SUMO1 binding to a labelled peptide, TR-FRET, 1 h; inhibition, % at 20 µM; 360,000 tested, 0.33% active; in the data active means inhibition above about 37%
Scp-1 conf: Scp-1 (human) inhibition, single-dose confirmed | 2,500 tested, 61% active | recombinant SCP-1 catalytic domain, phosphate release, malachite green absorbance | shares compounds with Scp-1 inhibitor | AID 540281 | inhibition, % at 20 µM
MG interference: colorimetric interference in Scp-1 counter-screen; shares compounds with Scp-1 inhibitor; Colorimetric interference counterscreen, malachite green absorbance 630 nm; apparent inhibition (interference), % at 20 µM; 2,500 tested, under 10 active; AID 540313;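 further: compounds added after enzyme reaction finished so only phosphate colour detection is probed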
Scp1 DSF: validation of human Scp-1 inhibitors by thermal shift binding; shares compounds with Scp-1 inhibitor; Recombinant SCP1, Sypro Orange thermal shift Tm; thermal shift relative to vanadate control, % at 40 µM; 1,500 tested, 25% active; AID 540329;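 active means substances whose mean melting-temperature shift, as a percentage of the reference inhibitor's shift, reaches about 5.3%, limit read from the data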
Each line names hits and unclear results; the compound was inactive in the other large screens (follow-up assays come after a bar, where shown). Sampled rows, rich in hits. Any-hit rate of the full collection: about 2.4%.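 How the source made its calls, unless noted: active means inhibition of at least 30% at 20 µM; inactive means the rest.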

OC[C@H]1O[C@@H](O[C@@H]2[C@@H](CO)O[C@@](O)(CO)[C@H]2O)[C@H](O)[C@@H](O)[C@H]1O	none
Nc1nnc(CC(=O)N/N=C/c2ccc(-c3cccc(C(=O)O)c3)o2)s1	Scp-1 inhibitor 54.5 | Scp-1 conf 44.9 | MG interference inactive | Scp1 DSF inactive
CCOC(=O)c1sc(NC(=O)CSc2n[nH]c(-c3ccccc3)n2)c(C#N)c1C	none
COc1ccc(OC)c(NC(=O)[C@@H]2CCCN2C(=O)c2cccs2)c1	none
COc1ccc(/C=C/C(=O)c2ccc3ccccc3c2O)cc1CN1CCOCC1	none
COc1cccc2cc(C(=O)Nc3ccc(F)cc3)c(=Nc3ccc(C(=O)O)cc3)oc12	Scp-1 inhibitor 102 | Scp-1 conf inactive | MG interference inactive
CC(C)N1C(=O)CCC1C(=O)NCCc1ccc(Cl)cc1 (stereo not given)	none
CCOC(=O)c1cc(C#N)c(SCC(=O)c2cc(C#N)c(SC)nc2C)[nH]c1=O	Scp-1 inhibitor 89.4 | Scp-1 conf inactive | MG interference inactive
O=C(N/N=C/c1cccnc1)c1ccc(Cl)c(Cl)c1	none
CCOc1ccccc1C(=O)NCc1ccc2c(c1)OCO2	none
Cc1ccccc1NC(=O)CSc1nc2c(c(-c3ccco3)c1C#N)CCCC2	none
CCCCN(C(C)=O)c1c(CC)nc2ccc(C(=O)Nc3cccc(OCC(=O)N(C)C)c3)cn12	none (no result: Scp-1 inhibitor)
COc1ccccc1Cc1c(-c2ccc(F)cc2)nc2ccc(Br)cn12	none (no result: Scp-1 inhibitor)
O=C(O)c1cccc(OS(=O)(=O)c2cc(Br)ccc2Br)c1	none
Cc1cc(=O)n2c(n1)SCOC2	none
CC(C)(C)C(=O)NC1CC2CCCC(C1)N2C(=O)Nc1cccc(Cl)c1 (stereo not given)	none
O=C(Nc1ccc(-c2ccccc2)cc1)c1ccco1	Scp-1 inhibitor 59.2 | Scp-1 conf inactive | MG interference inactive
Nc1nonc1-n1nnc(C(=O)N/N=C\c2cccc(Cl)c2)c1CN1CCOCC1	none
COCCn1c(SCC(=O)NC2CC2)nnc1-c1ccc(Cl)cc1	none
COc1ccccc1C(=O)Nc1c2c(nn1-c1cccc(C)c1C)CS(=O)(=O)C2	Scp-1 inhibitor 73 | Scp-1 conf 46 | MG interference inactive | Scp1 DSF inactive
Cc1ccc(NC(=O)CSc2nc3[nH]c(=O)cc(O)c3s2)c(Br)c1	none
COc1ccc(S(=O)(=O)NNC(=O)Cc2csc(C)n2)cc1[N+](=O)[O-]	Scp-1 inhibitor 60 | Scp-1 conf 64 | MG interference inactive | Scp1 DSF inactive
O=C(NCCc1c[nH]c2ccccc12)c1cc(Cl)c2c(c1)OCO2	Scp-1 inhibitor 52 | Scp-1 conf inactive | MG interference inactive
NC(=O)N/N=C/c1ccc(-c2ccc(S(=O)(=O)Nc3ncccn3)cc2)o1	none
Cc1ccc([C@H]2C[C@H](O)[C@@H](n3cc(-c4ccc(F)cc4)nn3)CN2C(=O)C2CCCCC2)cc1	none (no result: Scp-1 inhibitor)
CCN(CC(=O)NC1CCS(=O)(=O)C1)C(C)C(=O)Nc1ccc(F)cc1 (stereo not given)	none
Nc1ccc2ccc(O)cc2c1	none
O=C(O)c1ccc2c(=O)n(-c3ccccc3)c(=S)[nH]c2c1	Scp-1 inhibitor 79.0 | Scp-1 conf inactive | MG interference inactive
COc1ccc(NC(=O)c2ccc3c(c2)CCN3S(=O)(=O)c2ccccc2)c(OC)c1	Scp-1 inhibitor 60.5 | Scp-1 conf inactive | MG interference inactive
